Experiments:
Rattus norvegicus [1] = assay: Antiinflammatory activity in albino rat assessed as inhibition of carrageenan-induced paw oedema at […], ip administered 1 hr before carrageenan challenge measured after 3 hrs relative to control; assay type: functional; design: scale not given: the % may be the effect or the level left; details: in the assay text read “relative to diclofenac sodium” for “relative to control”
Procedure, shortened: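 Albino rats of both sexes (120–150 g) were pre-hydrated with 3 ml water/rat by gastric tube. Oedema was induced by s.c. sub-plantar injection of 1% carrageenan gel into the right hind paw. Right and left paw dorso-ventral thickness was read with dial calipers at 1, 2 and 3 h. Inhibition % = (1 − Lt/Lc) × 100, using mean paw-thickness increase of treated versus control rats.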

Rattus norvegicus [2] = assay: Antiinflammatory activity in ip dosed albino rat assessed as inhibition of carrageenan-induced paw oedema administered 1 hr before carrageenan challenge measured after 3 hrs relative to control; assay type: functional, organism-based
Procedure, shortened: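 Carrageenan paw-oedema model in albino rats of both sexes (120–150 g), water-loaded with 3 ml by gastric tube. […] was calculated from doses of […], with paw-thickness inhibition read 3 h after sub-plantar injection of 1% carrageenan. Inhibition % = (1 − Lt/Lc) × 100.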

Rattus norvegicus [3] = assay: Toxicity in albino rat at 20 mg/kg assessed as ulcer index; details: in vivo
Rattus norvegicus [4] = assay: Toxicity in albino rat at 20 mg/kg assessed as ulcerogenicity; details: in vivo

Row | SMILES | Activity (Rattus norvegicus [1]) [%] | ED50 (Rattus norvegicus [2]) [µmol/kg] | UI (Rattus norvegicus [3]) | Activity (Rattus norvegicus [4]) [%]
1 | N#CC1=C(/N=C/Nc2ccccc2)N(c2ccccc2)C(=O)N2CCCCC(N3CCCC3)C12 (stereo not drawn) | 90.52 | – | – | –
2 | N#CC1=C(NCN2CCCCC2)N(c2ccccc2)C(=O)N2CCCCC(N3CCCC3)C12 (stereo not drawn) | 48.05 | – | – | –
3 | N#CC1=C(N)N(c2ccccc2)C(=O)N2CCCCC(N3CCCC3)C12 (stereo not drawn) | 102.85 | 6.61 | – | –
4 | COc1ccc(/C=N/C2=C(C#N)C3C(N4CCCC4)CCCCN3C(=O)N2c2ccccc2)cc1 (stereo not drawn) | 85.91 | – | – | –
5 | N#CC1=C(/N=C/Nc2ccc([N+](=O)[O-])cc2)N(c2ccccc2)C(=O)N2CCCCC(N3CCCC3)C12 (stereo not drawn) | 97.71 | – | 4.8 | 3
6 | N#CC1=C(/N=C/c2ccc([N+](=O)[O-])cc2)N(c2ccccc2)C(=O)N2CCCCC(N3CCCC3)C12 (stereo not drawn) | 104.68 | 7.14 | 3.6 | 2
7 | N#Cc1c2n(c(=O)n(-c3ccccc3)c1=N)CCCCC2N1CCCC1 (stereo not drawn) | 106.62 | 8.5 | – | –
8 | N#CC1=C(NCC(=O)N2CCOCC2)N(c2ccccc2)C(=O)N2CCCCC(N3CCCC3)C12 (stereo not drawn) | 83.9 | – | – | –
9 | N#CC1=C(NCC(=O)O)N(c2ccccc2)C(=O)N2CCCCC(N3CCCC3)C12 (stereo not drawn) | 101.82 | 10.3 | 5.4 | 4
10 | COC(=O)C(=O)NC1=C(C#N)C2C(N3CCCC3)CCCCN2C(=O)N1c1ccccc1 (stereo not drawn) | 100.79 | 10.6 | 2.2 | 1
11 | N#CC1=C(NCN2CCCC2)N(c2ccccc2)C(=O)N2CCCCC(N3CCCC3)C12 (stereo not drawn) | 40.29 | – | – | –
12 | O=C([O-])Cc1ccccc1Nc1c(Cl)cccc1Cl.[Na+] [DICLOFENAC SODIUM] | – | 7.26 | 9 | 6
13 | N#CC1=C(NC(=O)Cc2ccccc2Nc2c(Cl)cccc2Cl)N(c2ccccc2)C(=O)N2CCCCC(N3CCCC3)C12 (stereo not drawn) | 76.71 | – | – | –
14 | N#CC1=C(NCC(=O)N2CCCCC2)N(c2ccccc2)C(=O)N2CCCCC(N3CCCC3)C12 (stereo not drawn) | 61.07 | – | – | –
15 | N#CC1=C(/N=C/c2ccccc2)N(c2ccccc2)C(=O)N2CCCCC(N3CCCC3)C12 (stereo not drawn) | 95.9 | – | – | –
16 | N#CC1=C(NC(=O)c2ccccc2O)N(c2ccccc2)C(=O)N2CCCCC(N3CCCC3)C12 (stereo not drawn) | 74.65 | – | – | –
17 | N#CC1=C(NCN2CCOCC2)N(c2ccccc2)C(=O)N2CCCCC(N3CCCC3)C12 (stereo not drawn) | 50.68 | – | – | –
18 | N#CC1=C(NCC(=O)N2CCCC2)N(c2ccccc2)C(=O)N2CCCCC(N3CCCC3)C12 (stereo not drawn) | 63.93 | – | – | –
19 | COc1ccc(N/C=N/C2=C(C#N)C3C(N4CCCC4)CCCCN3C(=O)N2c2ccccc2)cc1 (stereo not drawn) | 57.3 | – | – | –
20 | CCOC(=O)C(=O)NC1=C(C#N)C2C(N3CCCC3)CCCCN2C(=O)N1c1ccccc1 (stereo not drawn) | 104.45 | 9.13 | 2.5 | 1

— ChEMBL document CHEMBL1177892, “Synthesis, anti-inflammatory and ulcerogenicity studies of some substituted pyrimido[1,6-a]azepine derivatives” (Eur J Med Chem, 2010)
